Assay results as given in paper PMC8385569 (JACC: Basic to Translational Science, 2021).

What was measured:
[1] = biological target: T1, human FPR1 (Homo sapiens, UniProt P21462); test: BRET biosensor signaling, HEK293 cells expressing human FPR1; type: cell-based
T1 sequence (P21462 1-350): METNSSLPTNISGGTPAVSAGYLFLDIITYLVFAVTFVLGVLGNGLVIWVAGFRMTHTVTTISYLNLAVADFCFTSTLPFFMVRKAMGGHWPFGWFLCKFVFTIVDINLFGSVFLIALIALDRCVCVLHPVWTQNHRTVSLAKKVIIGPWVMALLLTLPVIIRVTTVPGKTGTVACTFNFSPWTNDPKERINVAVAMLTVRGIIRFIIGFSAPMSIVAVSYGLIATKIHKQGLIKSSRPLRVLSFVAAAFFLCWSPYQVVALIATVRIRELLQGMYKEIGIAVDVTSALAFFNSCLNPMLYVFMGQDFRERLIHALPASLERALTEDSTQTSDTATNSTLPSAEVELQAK

[2] = tested on: differentiated HL-60 cells; test: Chemotaxis assay; type: cell-based, human
Method in brief: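 In vitro chemotaxis toward test compound was measured in differentiated HL-60 cells: parental, FPR1-deficient and FPR2 KO lines. EC50 came from a nonlinear concentration-response curve.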

[3] = tested on: mouse myocardial infarction (permanent LAD ligation); test: Mouse MI early short-term treatment, cardiac flow cytometry; type: in vivo; conditions: 3 mg/kg, 3 days post MI, mouse heart
Method in brief: (§1)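 Male C57BL/6 mice, 10-12 weeks old, had the LAD permanently occluded by suture under ketamine/xylazine anesthesia and isoflurane ventilation. Test compound, 3 mg/kg, was given by oral gavage once daily, starting 24 hours post MI. Hearts were analyzed about 3 days after occlusion.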

[4] = tested on: mouse myocardial infarction (permanent LAD ligation); test: Mouse MI early short-term treatment, histology and in situ hybridization; type: in vivo; conditions: 3 mg/kg, 3 days post MI
Method in brief: as §1

[5] = tested on: rat myocardial infarction (permanent coronary artery occlusion); test: Rat MI permanent coronary artery occlusion, 6 weeks; type: in vivo; conditions: 1 mg/kg once per day
Method in brief: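 Male Sprague Dawley rats, 6-7 weeks old, had permanent coronary artery occlusion by suture under ketamine/xylazine and isoflurane anesthesia. They received test compound at 1 mg/kg once daily for 6 weeks. LV volumes were measured by echocardiography. Terminally, under isoflurane, a 2.5-F conductance catheter was placed in the LV via right carotid cutdown, with parallel-conductance correction.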

[6] = tested on: isolated human neutrophils; test: Apoptosis assay of isolated human neutrophils activated with SAA; type: cell-based; conditions: co-incubation with BMS-986235 and SAA, relative to SAA-only treatment
[7] = tested on: HL-60 cells; test: Oxidative burst assay; type: cell-based, human
[8] = tested on: noninfarcted rats challenged with LPS; test: Acute LPS challenge in rat, IL-10; type: in vivo; conditions: 1 mg/kg
Method in brief: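 Adult male Sprague Dawley rats, 6-7 weeks old, without infarction, were dosed with test compound at 1 mg/kg and challenged with LPS. The read-out was IL-10 induction. Blood compound levels were taken 1.5 to 3 hours after dosing.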

[9] = biological target: T2, human FPR2 (Homo sapiens, UniProt P25090); test: BRET biosensor signaling, HEK293 cells expressing human FPR2; type: cell-based; conditions: Gαi1, Gαi2, Gαi3, GαoA, GαoB biosensors; FPR2 relative to FPR1
T2 sequence (P25090 1-351): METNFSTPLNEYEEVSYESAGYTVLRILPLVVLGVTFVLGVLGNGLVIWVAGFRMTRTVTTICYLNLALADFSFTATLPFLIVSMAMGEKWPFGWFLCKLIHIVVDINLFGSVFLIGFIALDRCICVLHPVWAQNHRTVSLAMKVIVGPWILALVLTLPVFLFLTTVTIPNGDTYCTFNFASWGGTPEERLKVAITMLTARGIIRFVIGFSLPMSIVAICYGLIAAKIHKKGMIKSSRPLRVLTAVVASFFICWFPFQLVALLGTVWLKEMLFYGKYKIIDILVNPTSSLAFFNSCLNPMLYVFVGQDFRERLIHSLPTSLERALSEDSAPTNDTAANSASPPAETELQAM
Method in brief: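 HEK293 cells transiently expressed human FPR1 or FPR2 with Gαi1, Gαi2, Gαi3, GαoA or GαoB BRET biosensors, and test compound was titrated. EC50 came from a nonlinear concentration-response curve fit. Selectivity ratio was FPR2 EC50/FPR1 EC50.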

[10] = tested on: mouse permanent coronary artery occlusion model; test: Mouse MI 28-day treatment, survival and histomorphometry; type: in vivo
[11] = tested on: rat myocardial ischemia-reperfusion injury; test: Rat ischemia-reperfusion study, 6 weeks; type: in vivo; conditions: 1 mg/kg, rat I/R
Method in brief: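 Male Sprague Dawley rats, 6-7 weeks old, underwent coronary ischemia-reperfusion and received test compound at 1 mg/kg for 6 weeks. Hearts were arrested in diastole, removed and mounted on a modified Langendorff apparatus. Passive LV pressure-volume relationships were recorded ex vivo.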

[12] = tested on: isolated human whole blood; test: Human blood assay, cytokine and FPR2 mRNA expression; type: cell-based; conditions: for increase in IL-10 mRNA levels / increase in MCP-1 mRNA versus control: isolated human whole blood; for increase in IL-10 mRNA levels: average
[13] = tested on: BioGel-elicited peritoneal macrophages; test: Zymosan phagocytosis assay; type: cell-based, mouse
[14] = tested on: rat myocardial infarction (permanent coronary artery occlusion); test: Rat MI 5 days, immunohistochemistry of peri-infarct zone; type: in vivo; conditions: 1 mg/kg, 5 days post-artery ligation

COc1cc(F)c([C@@H]2CNC(=O)[C@H]2NC(=O)Nc2ccccc2)c(F)c1 [BMS-986235, 1-((3S,4R)-4-(2,6-difluoro-4-methoxyphenyl)-2-oxopyrrolidin-3-yl)-3-phenylurea]
BRET signal for Gα12 and Gα13 [1]: minimal to no increase | concentrations at which chemotaxis attenuation was observed ([2]; HL-60 FPR1 KO, bell-shaped response): > 120 nM | enhancement in chemotaxis ([2]; HL-60 FPR2 KO line): no enhancement | number of total macrophages relative to vehicle [3]: unchanged | arginase-1 mRNA within peri-infarct border zone, fold vs vehicle [4]: +6.4 fold | Infarct Wall Thickness, change vs vehicle [5]: +38% | LV End Diastolic Volume (echocardiography), change vs vehicle [5]: -26% | LV End Systolic Volume (echocardiography), change vs vehicle [5]: -29% | Scar Area, change vs vehicle [5]: -26% | reduction of percentage of viable neutrophils [6]: 12% | Ymax oxidative burst ([7]; HL-60 FPR1 KO line): 38% | oxidative burst activity ([7]; HL-60 FPR2 KO line): abolished | Ymax oxidative burst ([7]; HL-60 cells expressing both receptors): 97% | EC50 ([7]; Homo sapiens, HL-60, read-out: EC50 oxidative burst): 130 nM | IL-10 induction [8]: efficacious dose | selectivity ratios (FPR2 EC50/FPR1 EC50) [9]: 164- to 614 fold | mortality over the 4 week study ([10]; 3 mg/kg once a day oral): significant reduction | reduction of infarct scar size relative to vehicle ([10]; 3 mg/kg, 4 weeks of treatment): ~55% | ex vivo LV pressure-volume curve vs vehicle [11]: left shifted | reduction of LV volume at end-diastole [11]: 26% | reduction of LV volume at end-systole [11]: 42% | transmural thickness of the infarct wall relative to vehicle [11]: without altering | viable myocardium at the distal end of the MI [11]: trend toward increased | % Viable Myocardium across infarct wall, increase vs vehicle ([11]; Mid MI region): 31% | % Viable Myocardium across infarct wall, increase vs vehicle ([11]; Proximal MI region): 31% | increase in IL-10 mRNA levels ([12]; 0.1 μM): 3 fold | increase in MCP-1 mRNA versus control ([12]; 1 μM): 28 fold | increase in MCP-1 mRNA versus control ([12]; 10 μM): 54 fold | increase in IL-10 mRNA levels ([12]; 10 μM): 6 fold | induction of FPR2 mRNA ([12]; any concentration (0.01-10 µM)): no significant induction | induction of IL-6 mRNA ([12]; any concentration (0.01-10 µM)): no significant induction | induction of IL-8 mRNA ([12]; any concentration (0.01-10 µM)): no significant induction | induction of TNFα mRNA ([12]; any concentration (0.01-10 µM)): no significant induction | phagocytosis response above control macrophages ([13]; FPR2 KO-derived peritoneal macrophages): minimal response | Ymax zymosan phagocytosis ([13]; WT-derived peritoneal macrophages): ~100% | myocardial CD206 levels at peri-infarct zone versus vehicle [14]: relative increases | myocardial IL-10 levels at peri-infarct zone versus vehicle [14]: relative increases
